Where two headings read alike, the source gives them in different places.
Experiments:
[1] = Stability of 99mTc-cyclized analogues to cysteine challenge; assay type: physicochemical; conditions: pH 7.4, 37 °C
[2] = In vitro stability of 99mTc-cyclized analogues in PBS; assay type: physicochemical; conditions: pH 7.4, 37 °C
Method in brief: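 Test peptides were labelled with 99mTc by exchange from 99mTc-glucoheptonate (pH 7.9–8.1, 60 °C, 30 min), purified by radio-RP-HPLC, mixed with gentisic acid and evaporated. They were diluted in PBS or 1 mM cysteine, adjusted to pH 7.4 and incubated at 37 °C. Aliquots at 1, 2, 4 and 24 h were analysed by RP-HPLC for % intact. Replicate measurements used radio-TLC on C18 (10% ammonium acetate; 1:1 TFA-water/acetonitrile).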

[3] = mouse, cited from earlier work
[4] = assay type: in vitro ADME; conditions: mouse, serum, pH 7.4

Substance: ^99mTc-Tyr^3-octreotate [99mTc-TATE]
- percent intact 99mTc-analogue post purification ([1]; 1 mM Cys, 1 h): 95.8 ± 2.4%
- percent intact 99mTc-analogue post purification ([1]; 1 mM Cys, 2 h): 85.3 ± 4.0%
- percent intact 99mTc-analogue post purification ([1]; 1 mM Cys, 4 h): 77.8 ± 3.3%
- percent intact 99mTc-analogue post purification ([1]; 1 mM Cys, 24 h): 45.0 ± 5.8%
- percent intact 99mTc-analogue post purification ([1]; 10 mM Cys, 1 h): 63.9 ± 4.1%
- percent intact 99mTc-analogue post purification ([1]; 10 mM Cys, 2 h): 53.3 ± 3.5%
- percent intact 99mTc-analogue post purification ([1]; 10 mM Cys, 4 h): 42.5 ± 5.6%
- percent intact 99mTc-analogue post purification ([1]; 10 mM Cys, 24 h): 15.0 ± 8.3%
- percent intact 99mTc-analogue post purification ([2]; 1 h): 86.2 ± 5.4%
- percent intact 99mTc-analogue post purification ([2]; 2 h): 73.7 ± 4.3%
- percent intact 99mTc-analogue post purification ([2]; 4 h): 60.4 ± 1.8%
- percent intact 99mTc-analogue post purification ([2]; 24 h): 37.9 ± 7.7%
- In vivo biodistribution, Adrenals ([3]; 4 h): 0.14 ± 0.06 %ID/g
- In vivo biodistribution, Blood ([3]; 4 h): 0.44 ± 0.05 %ID/g
- In vivo biodistribution, Kidney ([3]; 4 h): 1.37 ± 0.29 %ID/g
- In vivo biodistribution, Lg. Int ([3]; 4 h): 60.20 ± 6.39 %ID/g
- In vivo biodistribution, Liver ([3]; 4 h): 0.66 ± 0.03 %ID/g
- In vivo biodistribution, Muscle ([3]; 4 h): 0.05 ± 0.01 %ID/g
- In vivo biodistribution, Pancreas ([3]; 4 h): 0.19 ± 0.06 %ID/g
- In vivo biodistribution, Sm. lnt ([3]; 4 h): 2.08 ± 1.08 %ID/g
- In vivo biodistribution, Spleen ([3]; 4 h): 0.20 ± 0.02 %ID/g
- In vivo biodistribution, Stomach ([3]; 4 h): 4.82 ± 0.95 %ID/g
- In vivo biodistribution, Adrenals ([3]; 24 h): 0.01 ± 0.01 %ID/g
- In vivo biodistribution, Blood ([3]; 24 h): 0.05 ± 0.01 %ID/g
- In vivo biodistribution, Kidney ([3]; 24 h): 0.60 ± 0.05 %ID/g
- In vivo biodistribution, Lg. Int ([3]; 24 h): 0.59 ± 0.24 %ID/g
- In vivo biodistribution, Liver ([3]; 24 h): 0.22 ± 0.03 %ID/g
- In vivo biodistribution, Muscle ([3]; 24 h): 0.01 ± 0.01 %ID/g
- In vivo biodistribution, Pancreas ([3]; 24 h): 0.03 ± 0.01 %ID/g
- In vivo biodistribution, Sm. lnt ([3]; 24 h): 0.19 ± 0.01 %ID/g
- In vivo biodistribution, Spleen ([3]; 24 h): 0.05 ± 0.01 %ID/g
- In vivo biodistribution, Stomach ([3]; 24 h): 0.69 ± 0.23 %ID/g
- percent intact 99mTc-analogue post purification ([4]; 1 h): 97.4 ± 1.9%
- percent intact 99mTc-analogue post purification ([4]; 2 h): 97.1 ± 1.5%
- percent intact 99mTc-analogue post purification ([4]; 4 h): 95.2 ± 1.7%
- percent intact 99mTc-analogue post purification ([4]; 24 h): 57.6 ± 7.5%

Source: article PMC3086726 (Nuclear medicine and biology, 2010)
